Data on 5 molecules can be found in ChEMBL document CHEMBL1148166, “30-, 31-, and 32-hydroxybullatacinones: bioactive terminally hydroxylated annonaceous acetogenins from Annona bullata” (J Nat Prod, 1993).

SMILES strings stand for the structures. In brackets after ≈: the same amount, converted by molar mass.

One data set has as its system HT-29. Description: Cytotoxicity against human HT-29 cells. Type of data set: functional.
Data set [1] can be described thus: (§1) Toxicity in brine shrimp. In kind it is organism-based. Particulars: artemia, in vivo. In outline: (§2)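 Lethality read-out in brine shrimp larvae (BST), used routinely to screen extracts, fractions and isolated compounds.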
The next data set relates to A549. Nature of the data set: Cytotoxicity against human A549 cells. In kind it is functional. Particulars: for EC50: Homo sapiens, A549, read-out: ED50 (the source's name).
Another data set deals with MCF7. Description: Cytotoxicity against human MCF7 cells. Particulars: for EC50: Homo sapiens, MCF7, read-out: ED50 (the source's name). Type of data set: functional.
The test system of the next data set is Artemia. The data set is described as §1. In kind it is organism-based. Particulars: in vivo. An outline of the steps:
as §2

Take `CCCC(O)CCCCCC[C@H](O)[C@H]1CC[C@H]([C@H]2CC[C@H]([C@H](O)CCCCCCCCCCC3CC(CC(C)=O)C(=O)O3)O2)O1` (mixture of isomers): the ED50 in the data set on HT-29 is 1.09 ×10⁻¹² ug/ml; in the data set on A549, 3.29 ×10⁻¹¹ ug/ml; in the data set with MCF7, 7.63 ×10⁻⁴ ug/ml. In data set [1], this molecule gave an LC50 of 0.158 µg/mL.

The molecule `CCCCCCCCCC[C@H](O)[C@H]1CC[C@H]([C@H]2CC[C@H]([C@H](O)CCCCCCCCCCC3CC(CC(C)=O)C(=O)O3)O2)O1` (mixture of isomers) displayed an ED50 in the data set on HT-29 of 1.19 ×10⁻⁶ ug/ml. The same molecule registered an LC50 in data set [1] of 0.0054 µg/mL. For the same molecule, the EC50 with A549 worked out at 0.00218 µg/mL; in the data set on MCF7, 12.2 µg/mL.

Take `CCCCC(O)CCCCC[C@H](O)[C@H]1CC[C@H]([C@H]2CC[C@H]([C@H](O)CCCCCCCCCCC3CC(CC(C)=O)C(=O)O3)O2)O1` (mixture of isomers): the results for the ED50 with HT-29 and in the data set with A549 were below 1 ×10⁻¹² ug/ml and 1.66 ×10⁻⁹ ug/ml, respectively. Moreover, the LC50 with Artemia turned out to be 4.05 ×10⁻² ug/ml. Moreover, the EC50 in the data set on MCF7 came to 0.105 µg/mL.

In turn, `CCC(O)CCCCCCC[C@H](O)[C@H]1CC[C@H]([C@H]2CC[C@H]([C@H](O)CCCCCCCCCCC3CC(CC(C)=O)C(=O)O3)O2)O1` (mixture of isomers) came in with an ED50 in the data set with HT-29 below 1 ×10⁻¹² ug/ml. The LC50 with Artemia is listed as 4.67 ×10⁻² ug/ml. In addition, the figures for the EC50 in the data set with A549 and in the data set on MCF7 were 0.00125 µg/mL and 0.161 µg/mL, respectively.

For the molecule `COc1cccc2c1C(=O)c1c(O)c3c(c(O)c1C2=O)C[C@@](O)(C(=O)CO)C[C@@H]3O[C@H]1C[C@H](N)[C@H](O)[C@H](C)O1` [DOXORUBICIN], the results for the ED50 with HT-29 and in the data set on A549 were 3.32 ×10⁻⁴ ug/ml and 1.98 ×10⁻⁴ ug/ml, respectively. For the same molecule, in the data set with MCF7, the EC50 was determined as 0.00202 µg/mL (≈ 3.72 nM).
